The results in this text go back to ChEMBL document CHEMBL3351992, “Modular assembly of purine-like bisphosphonates as inhibitors of HIV-1 reverse transcriptase” (J Med Chem, 2014).

Active and inactive are the calls of the source. No cut-off for these calls is given here.

The test system of assay [1] is Human immunodeficiency virus type 1 reverse transcriptase (Human immunodeficiency virus 1), Q72547 [K65R]. In words: Inhibition of wild type HIV1 reverse transcriptase K65R mutant assessed as inhibition of DNA primer extension using [8-3H(N)]-dATP by scintillation proximity assay relative to wild type. For orientation: SPA uses beads or plates that emit light when radiolabelled molecules are held near them.

For assay [2], the target named is Human immunodeficiency virus type 1 reverse transcriptase (Human immunodeficiency virus 1, UniProt Q72547). In words: Inhibition of wild type HIV1 reverse transcriptase assessed as inhibition of DNA primer extension using [8-3H(N)]-dATP by scintillation proximity assay. The essentials:
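Biotinylated PPT80 DNA template annealed to DNA PPT primer (50 nM hybrid), preincubated 5 min at 37 °C with inhibitor in 50 mM Tris pH 7.8, 50 mM NaCl, 6 mM MgCl2, 4 μM dCTP/dGTP/dTTP, 0.5 μM [8-3H]-dATP. Purified RT added and reaction run 5 min. Quenched with EDTA plus streptavidin SPA beads. Beads counted after ~8 h settling. Ten-point 3-fold dilutions from 100 μM to 10 nM, DMSO ≤5%. Activity taken relative to uninhibited controls. IC50 from variable-slope sigmoidal fit; triplicate determinations.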

The target of assay [3] is T1, Geranylgeranyl pyrophosphate synthase (Homo sapiens) (UniProt O95749).
T1 sequence (whole entry): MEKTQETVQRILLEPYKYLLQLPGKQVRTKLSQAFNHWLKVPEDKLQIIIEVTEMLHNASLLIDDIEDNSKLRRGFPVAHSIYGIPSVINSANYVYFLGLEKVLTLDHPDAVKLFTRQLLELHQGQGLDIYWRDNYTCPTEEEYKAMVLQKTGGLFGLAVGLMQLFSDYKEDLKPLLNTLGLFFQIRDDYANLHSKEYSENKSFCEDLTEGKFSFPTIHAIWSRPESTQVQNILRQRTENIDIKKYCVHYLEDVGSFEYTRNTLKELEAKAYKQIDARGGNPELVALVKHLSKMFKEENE
The assay is described as follows: Inhibition of human GGPPS at 50 uM.

Assay [4] addresses T2, Farnesyl pyrophosphate synthase (Homo sapiens) (UniProt P14324).
T2 sequence (whole entry): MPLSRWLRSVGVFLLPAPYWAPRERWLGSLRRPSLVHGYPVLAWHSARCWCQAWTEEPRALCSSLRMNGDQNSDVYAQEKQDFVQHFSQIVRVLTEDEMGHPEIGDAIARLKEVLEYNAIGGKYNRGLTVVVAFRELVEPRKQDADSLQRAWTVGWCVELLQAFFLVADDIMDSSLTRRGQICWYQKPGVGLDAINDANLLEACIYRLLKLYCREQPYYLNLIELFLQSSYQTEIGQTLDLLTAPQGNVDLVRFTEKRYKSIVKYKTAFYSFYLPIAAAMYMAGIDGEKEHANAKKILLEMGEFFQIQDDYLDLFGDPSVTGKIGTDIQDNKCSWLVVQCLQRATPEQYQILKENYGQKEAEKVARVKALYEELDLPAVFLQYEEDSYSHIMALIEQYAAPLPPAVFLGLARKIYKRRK
In words: Inhibition of human FPPS at 50 uM.

Assay [5] relates to Human immunodeficiency virus type 1 reverse transcriptase (Human immunodeficiency virus 1), Q72547 [M184V]. The assay is described as follows: Inhibition of wild type HIV1 reverse transcriptase M184V mutant assessed as inhibition of DNA primer extension using [8-3H(N)]-dATP by scintillation proximity assay relative to wild type.
Assay [6] addresses Human immunodeficiency virus type 1 reverse transcriptase (Human immunodeficiency virus 1, UniProt Q72547, M184V). In words: Inhibition of wild type HIV1 reverse transcriptase M184V mutant assessed as inhibition of DNA primer extension using [8-3H(N)]-dATP by scintillation proximity assay. The essentials: (§1)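 50 nM biotinylated PPT80 template/PPT primer and inhibitor (10-step 3-fold series, 100 μM–10 nM final, DMSO ≤5%) were preincubated 5 min at 37 °C. Buffer: 50 mM Tris pH 7.8, 50 mM NaCl, 6 mM MgCl2, 4 μM dCTP/dGTP/dTTP, 0.5 μM [3H]dATP. RT started the 5-min reaction, stopped with EDTA/streptavidin SPA beads. Counts were normalized to uninhibited controls; IC50 from variable-slope sigmoid fit.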

Assay [7] deals with Human immunodeficiency virus type 1 reverse transcriptase (Human immunodeficiency virus 1, UniProt Q72547, K65R). The assay is described as follows: Inhibition of wild type HIV1 reverse transcriptase K65R mutant assessed as inhibition of DNA primer extension using [8-3H(N)]-dATP by scintillation proximity assay. In outline:
as §1

The target of assay [8] is T2, Farnesyl pyrophosphate synthase (Homo sapiens). In words: Inhibition of human FPPS at 10 uM.
Assay [9] deals with T1, Geranylgeranyl pyrophosphate synthase (Homo sapiens). In words: Inhibition of human GGPPS at 10 uM.

In the case of `CSc1nc2ncnc(NC(P(=O)(O)O)P(=O)(O)O)c2cc1-c1ccc(OC(C)C)cc1`, the figures for the Ratio IC50 in assay [1] and in assay [5] were 2.1 and 1.6, respectively. Also, the IC50 (commonly the concentration at which inhibition is half-maximal) in assay [2] was 1.8 µM; in assay [6] it was 1.4 µM; in assay [7], 1.8 µM. Moreover, the inhibition in assay [3] and in [4] was below 10% throughout.
As for `CSc1nc2ncnc(NCC(P(=O)(O)O)P(=O)(O)O)c2cc1-c1ccccc1`, the Ratio IC50 in assay [1] was found to be 3.4; in assay [5] it was 0.4. In assay [8], the inhibition – broadly, the percentage by which the read-out fell short of the control – is 75%. The inhibition entry in assay [9] was “inactive”. Moreover, the values for the IC50 in [2], in [6] and in [7] were 1.1 µM, 0.6 µM and 5.2 µM, respectively.
As for `COc1cccc(-c2cnc3ncnc(NCC(P(=O)(O)O)P(=O)(O)O)c3c2)c1`, the IC50 in assay [2] came to 20 µM.
The same measure, in the same setting: with `O=P(O)(O)C(Nc1ncnc2nc(-c3cccs3)ccc12)P(=O)(O)O` the figure was 10.4 µM.
The same measure, in the same setting: with `CSc1ccc2c(NC(P(=O)(O)O)P(=O)(O)O)ncnc2n1` the figure was above 50 µM.
As to `COc1cccc(-c2cc3c(NCC(P(=O)(O)O)P(=O)(O)O)ncnc3nc2SC)c1`, the Ratio IC50 in assay [1] worked out at 2.1; in [5], 2.7. The inhibition in [8] came to 75%. In assay [9], the inhibition entry was “inactive”. Further, the IC50 was 2.4 µM in [2], 4.2 µM in assay [6] and 3.3 µM in assay [7].
In the case of `O=P(O)(O)C(CNc1ncnc2ncccc12)P(=O)(O)O`, in assay [2], the half-maximal inhibitory concentration (IC50) was above 50 µM.
Still for that read-out and setting: next, `O=P(O)(O)C(CNc1ncnc2ncc(-c3ccsc3)cc12)P(=O)(O)O`: 9 µM.
On the same count and under the same terms, next, `O=P(O)(O)C(Nc1ncnc2ncccc12)P(=O)(O)O`: above 50 µM; `CSc1nc2ncnc(NCC(P(=O)(O)O)P(=O)(O)O)c2cc1-c1ccc(OC(C)C)cc1`: 7.1 µM.
On the same count and under the same terms, next, `CC(C)Oc1ccc(-c2cnc3ncnc(NC(P(=O)(O)O)P(=O)(O)O)c3c2)cc1`: 10 µM.
Regarding `CSc1nc2ncnc(NCC(P(=O)(O)O)P(=O)(O)O)c2cc1-c1ccsc1`, the 50% inhibitory concentration (IC50) in [2] amounted to 8.3 µM.
The same measure, in the same setting: with `O=C(O)C(=NNc1ccc(Cl)cc1)C(=O)O` the figure was 1.5 µM.
